Rows were chosen to be rich in hits. Some 2.3% of all compounds tested hit in one or more screens of this group.
TRPC4 potent – allosterically enhances the mouse TRPC4 cation channel; AID 2227; B-score at 10 µM; HEK293 TRPC4beta/mu-opioid, DAMGO EC20, Fluo-4 Ca2+ flux; active compounds read high; 310,000 tested, 0.42% active;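 active means B-score of calcium response area above 5 SD of library B-scores, with initial fluorescence ratio within 5 SD of library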;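 further: B-score of integrated fluorescence ratio over time as area under calcium response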
TRPC4 agonist – TRPC4 (mouse) channel activation | 310,000 tested, 0.49% active | HEK293 TRPC4beta/mu-opioid, Fluo4 calcium fluorescence; active compounds read high | Q9QUQ5 | B-score at 10 µM;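 active means B-score above 5 SD of library B-scores, and initial fluorescence ratio not above library mean plus 5 SD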;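 further: positive B-score marks a calcium rise read as TRPC4 activation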
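Material: TRPC4beta and mu-opioid receptor HEK293 stable cells | Incubation: 45 min room-temperature Fluo4 loading, 110 s read | Detection: Kinetic Fluo4 calcium fluorescence | Measure: Integrated baseline-normalised fluorescence ratio, converted to per-well B score | Benchmarks: Low control buffer alone, high control maximal DAMGO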
TRPC4 block – blocks the mouse TRPC4 cation channel | AID 2247 | HEK293 TRPC4beta/mu-opioid, DAMGO-evoked Fluo4 calcium flux; active compounds read low | Q9QUQ5 | B-score at 10 µM | 300,000 tested, 0.39% active;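 active means B-score over 3 SD under the library average, no early fluorescence shift, positive overall ratio signal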
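Material: HEK293 cells with stable TRPC4beta plus mu-opioid receptor expression / Probe or stimulus: DAMGO in two steps, submaximal then maximal / Compound: single concentration per test compound / Technique: kinetic Fluo4 fluorescence imaging of calcium influx / Read-out: per-well B score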
TRPC6 act – mouse TRPC6 channel activation; HEK293-TRPC6 membrane potential dye fluorescence; active compounds read high; 310,000 tested, 0.13% active; Q61143; B-score at 10 µM;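 active means B-score of the integrated fluorescence ratio above library mean plus 3 SD, and starting fluorescence ratio within library mean plus 5 SD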;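 further: higher score means more depolarization so channel activation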
Target sequence (Q61143 whole entry, looked up): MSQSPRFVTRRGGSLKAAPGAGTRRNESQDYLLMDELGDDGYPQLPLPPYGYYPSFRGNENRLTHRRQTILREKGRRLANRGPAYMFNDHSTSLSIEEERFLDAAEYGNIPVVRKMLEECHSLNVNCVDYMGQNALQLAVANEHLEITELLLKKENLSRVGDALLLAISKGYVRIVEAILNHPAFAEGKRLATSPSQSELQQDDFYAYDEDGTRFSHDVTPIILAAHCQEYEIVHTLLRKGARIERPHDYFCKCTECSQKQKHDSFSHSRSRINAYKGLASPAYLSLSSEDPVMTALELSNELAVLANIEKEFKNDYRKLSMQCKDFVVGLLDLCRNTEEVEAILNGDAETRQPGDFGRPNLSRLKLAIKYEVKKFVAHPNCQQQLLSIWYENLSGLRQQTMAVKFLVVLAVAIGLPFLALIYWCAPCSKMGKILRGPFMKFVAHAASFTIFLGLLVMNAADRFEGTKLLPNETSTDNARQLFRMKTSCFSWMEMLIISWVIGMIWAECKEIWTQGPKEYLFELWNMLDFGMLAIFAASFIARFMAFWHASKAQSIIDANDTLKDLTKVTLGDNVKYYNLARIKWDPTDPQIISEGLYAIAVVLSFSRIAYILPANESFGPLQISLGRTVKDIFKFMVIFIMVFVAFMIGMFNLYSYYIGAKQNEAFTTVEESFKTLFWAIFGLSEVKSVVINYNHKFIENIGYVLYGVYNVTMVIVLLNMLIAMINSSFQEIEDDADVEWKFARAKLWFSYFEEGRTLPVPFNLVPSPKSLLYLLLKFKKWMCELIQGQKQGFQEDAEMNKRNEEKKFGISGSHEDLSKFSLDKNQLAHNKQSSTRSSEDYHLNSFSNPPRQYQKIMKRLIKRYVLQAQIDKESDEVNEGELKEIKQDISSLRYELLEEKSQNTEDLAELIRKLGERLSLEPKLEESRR
TRPC6 inh – inhibitors of mouse TRPC6 channel | Q61143 | HEK293-TRPC6, membrane potential dye, ACh-evoked depolarization; active compounds read low | B-score at 10 µM | 310,000 tested, 1.1% active;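 active means B-score under library mean minus 3 SD, initial fluorescence not abnormally high, positive integrated signal ratio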;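 further: B-score derived from integrated fluorescence ratio over the kinetic read; more negative B-score means stronger inhibition of depolarization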
TRPC4 sel inh 2 – mouse TRPC4 off-target activity of TRPC6 inhibitors, second screen; shares compounds with TRPC6 inh; 920 tested, 42% active; HEK293 TRPC4/MOR, membrane potential dye fluorescence; channel activated by saturating DAMGO dose; inhibition, % at 10 µM;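 active means compounds whose fluorescence signal differed from control wells by over 3 SD, either direction, in both duplicate plates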
TRPC4 spec – selectivity of TRPC6 inhibitors: effect on mouse TRPC4 | 920 tested, 61% active | activity change, negative = inhibition, % at 10 µM | HEK293 TRPC4/mu-opioid, membrane potential fluorescence | shares compounds with TRPC6 inh;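 active means rise or fall in signal beyond 3 SD of buffer-only wells in both replicate plates, either sign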;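 further: integrated kinetic ratio of fluorescence range over baseline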
HEK293 MPD ctr 2-1 – second counter-screen for TRPC6 inhibitors: parental HEK293 cells; shares compounds with TRPC6 inh; parental HEK293 membrane potential dye fluorescence; maximal acetylcholine challenge after compound addition; signal change vs control, % at 10 µM; 920 tested, 31% active;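 active means membrane potential signal moving either way by over 3 SD of the maximum-effect control, in both duplicate plates, meaning non-specific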
HEK293 MPD ctr-1 – parental HEK293 nonspecific activity of TRPC6 inhibitors; shares compounds with TRPC6 inh; parental HEK293 membrane potential dye fluorescence; 920 tested, 60% active; membrane potential signal change, % at 10 µM; AID 2780;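 active means membrane potential signal shifting up or down by more than 3 SD of buffer-only wells, on both duplicate plates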
HEK293 MPD ctr-2 – counter-screen for TRPC6 modulators: effect in parental HEK293 cells. shares compounds with TRPC6 inh. AID 488924. membrane potential signal change, % at 10 µM. membrane potential dye fluorescence. 2,400 tested, 51% active;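 active means membrane potential signal moves up or down beyond 5 SD from buffer-only wells, on both duplicate plates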
HEK293 MPD ctr 2-2 – parental HEK293 nonspecific activity of TRPC6 modulators, second screen; membrane potential dye fluorescence; after compound, maximal acetylcholine stimulation; shares compounds with TRPC6 inh; inhibition, % at 10 µM; 2,400 tested, 14% active; AID 488926;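 active means membrane potential signal drops by more than 5 SD from the mean control signal, in both duplicate plates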;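 further: plate controls were acetylcholine ECmax control wells for no effect and buffer only wells for full effect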
TRPC4/MOR mod – mouse TRPC4 off-target activity of TRPC6 modulators; percent change from control (negative = decrease, positive = increase), % at 10 µM; HEK293 TRPC4/mu-opioid, membrane potential fluorescence; 2,400 tested, 69% active; shares compounds with TRPC6 inh;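 active means membrane potential signal moved up or down beyond 5 SD of buffer control wells, in both duplicate plates, actives on both sides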;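 further: plate controls were assay buffer wells for no effect and DAMGO maximal-effect wells for full effect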
TRPC4 ctr inh 2 – mouse TRPC4 off-target activity of TRPC6 modulators, second screen. shares compounds with TRPC6 inh. HEK293 TRPC4/mu-opioid, membrane potential dye fluorescence; stimulated with maximal-effect DAMGO. inhibition, % at 10 µM. 2,400 tested, 55% active;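 active means drop in membrane potential signal beyond 5 SD of the control wells in both duplicate plates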;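 further: TRPC4 counter screen for TRPC6 hits run under conditions tuned for TRPC6 not TRPC4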
TRPC6 inh conf – mouse TRPC6 inhibitor confirmation | shares compounds with TRPC6 inh | HEK293-TRPC6, membrane potential dye, ACh-evoked depolarization | inhibition, % at 10 µM | 3,300 tested, 43% active | AID 488960;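 active means fluorescence ratio falls more than 5 SD below the full-stimulation control mean, in both duplicate runs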;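 further: integrated fluorescence ratio of peak minus minimum over baseline after agonist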
TRPC6 act conf – confirmation of mouse TRPC6 activators | activation, % at 10 µM | 2,800 tested, 11% active | AID 488961 | HEK293-TRPC6 membrane potential dye fluorescence, FDSS | shares compounds with TRPC6 inh;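 active means ratio signal rise beyond 5 SD above unstimulated control wells' mean, seen in both duplicate runs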;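 further: plate controls were buffer EC0 wells for no effect and acetylcholine ECmax response for full effect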
* hit, by the source's call; i = inactive; . = not tested or not shown.

SMILES	TRPC4 potent	TRPC4 agonist	TRPC4 block	TRPC6 act	TRPC6 inh	HEK293 MPD ctr-2	HEK293 MPD ctr 2-2	TRPC4/MOR mod	TRPC4 ctr inh 2	TRPC6 inh conf	TRPC6 act conf	others
NCCc1c[nH]c2ccc(F)cc12	i	i	i	i	i	.	.	.	.	.	.
Cc1ccc(-c2cc(-c3ccccc3)cc(-c3ccccc3)[n+]2-c2ccc(C(=O)O)cc2)cc1	i	i	i	i	i	.	.	.	.	.	.
CCOC(C(=O)OCCC[N+](C)(CC)CC)(c1ccccc1)c1ccccc1	i	i	i	i	i	.	.	.	.	.	.
C[N+]1(C)CCC(OC(=O)C(c2ccccc2)c2ccccc2)CC1	i	i	i	i	-7.3*	.	.	.	.	91%*	i	TRPC4 sel inh 2=i;TRPC4 spec=i;HEK293 MPD ctr 2-1=-18%*;HEK293 MPD ctr-1=i
CCn1ccnc1CN1CCCC(C(=O)c2cc(Cl)ccc2OC)C1 (stereo not given)	i	i	i	i	i	.	.	.	.	.	.
CC1=C2[C@@H]3OC(=O)[C@H](C)C3CC[C@@]2(C)C=CC1=O (stereo not given in full)	i	i	i	i	i	.	.	.	.	.	.
CC(C)c1oc(=O)cc2c1[C@@H](O)[C@H]1OC(=O)[C@@]3(C)C[C@@H](O)[C@@H](O)[C@@]2(C)C13 (stereo not given in full)	i	i	i	i	i	.	.	.	.	.	.
COc1cc2c(cc1OC)-c1c(OC)c(OC)cc3c1[C@H](C2)N(C)CC3	i	i	i	i	-7.7*	-412%*	i	-58%*	38%*	45%*	i
CCN(CC)CCCOC(=O)C(OC)(c1ccccc1)c1ccccc1	i	i	i	i	-6.4*	153%*	78%*	34%*	i	61%*	.
O=[N+]([O-])c1cc(F)c(N2CCCC2)cc1N1CCNCC1	i	i	i	i	-6.9*	.	.	.	.	i	i	TRPC4 sel inh 2=48%*;TRPC4 spec=-29%*;HEK293 MPD ctr 2-1=i;HEK293 MPD ctr-1=-399%*
CCOP(=O)(Cc1cc(C(C)=O)c(C)o1)OCC	i	i	i	i	i	.	.	.	.	.	.
Cc1cccc(N2CCc3c2nc2ccccc2c3N)c1	i	i	-7*	i	-14*	-192%*	74%*	-49%*	98%*	81%*	i
CCOC(=O)C(O)(c1ccc(N(CC)C(=O)COc2ccccc2)cc1)C(F)(F)F (stereo not given)	i	i	i	i	-5*	i	i	i	i	i	i
Oc1ccc(CC2(N3CCCC3)CCCCC2)cc1	i	i	i	i	i	.	.	.	.	.	.
CC(=O)NC1CC2CCC(C1)N2 (stereo not given)	i	i	i	i	i	.	.	.	.	.	.
CCC(C)/C=C(C)/C=C/C1=CC2=C(Cl)C(=O)C(C)(OC(C)=O)C(=O)C2=CO1 (stereo not given)	i	i	i	i	-6.5*	-84%*	69%*	-22%*	93%*	88%*	i
O=C1CN(O)C(c2ccccc2Cl)=c2cc(Br)ccc2=N1	i	i	i	i	i	.	.	.	.	.	.
CCOC(=O)C1(CCc2ccccc2)CCN(Cc2ccc3c(c2)OCCO3)CC1	i	i	i	i	i	.	.	.	.	.	.
O=C1CCCN1CC#CCN1CCCC1	i	i	i	i	-5.9*	i	i	i	i	49%*	.
CCCCn1c(O)c(C(C)=NCCc2c[nH]c3ccccc23)c(=O)[nH]c1=O	i	i	i	i	i	.	.	.	.	.	.
N#Cc1ccc(N2CCNCC2)c(F)c1	i	53*	i	i	i	.	.	.	.	.	.
CN1CCN(c2ccc([N+](=O)[O-])c(N/N=C3\CN4CCC3CC4)c2)CC1	i	i	i	i	-12*	-230%*	70%*	-48%*	82%*	76%*	i
Cc1ccccc1-[n+]1c(-c2ccccc2)cc(-c2ccccc2)cc1-c1ccccc1	i	i	i	i	-10*	.	.	.	.	100%*	i	TRPC4 sel inh 2=60%*;TRPC4 spec=20%*;HEK293 MPD ctr 2-1=i;HEK293 MPD ctr-1=7.1%*
CCN(CC)C(=O)c1ccc2c(c1)C1C=CCC1C(C(=O)O)N2 (stereo not given)	i	i	i	i	i	.	.	.	.	.	.
CN(C)c1cc(N)c2c(n1)CCC2 (tested in a mixture with another compound)	i	i	i	i	-6.4*	-271%*	i	-40%*	40%*	i	i
N#CC(C#N)=C(C#N)c1ccc(Nc2ccccc2)cc1	i	i	i	i	-8.5*	.	.	.	.	i	i	TRPC4 sel inh 2=i;TRPC4 spec=-10%*;HEK293 MPD ctr 2-1=i;HEK293 MPD ctr-1=i
C1=C(CCNCc2ccccc2)CCCC1	i	i	i	i	i	.	.	.	.	.	.

Screening data deposited in PubChem BioAssay by Johns Hopkins Ion Channel Center.
